Source: ChEMBL document CHEMBL1127320, “Dual-action cephalosporins incorporating a 3'-tertiary-amine-linked quinolone” (J Med Chem, 1994)
Converted amounts (≈) assume the structure as drawn.

Tests used:
[1] = test system: Micrococcus luteus; assay: In vitro minimum inhibitory concentration was measured against Micrococcus luteus ATCC 9341 strain.; type: functional
Summary of the method: (§1)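 Streptococci were tested on brain heart infusion agar plus 20 units/mL catalase, Proteus on Mueller-Hinton with 3% agar, and others on Mueller-Hinton agar. Inocula were 100-fold-diluted overnight cultures, about 3 × 10^4 CFU/spot, read after overnight incubation at 36 °C.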

[2] = test system: Streptococcus pneumoniae; assay: Tested for its efficacy against systemic murine infection caused by Streptococcus pneumoniae 6301.; type: functional
Summary of the method: (§2)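 CD1 Swiss albino mice (18-20 g) were infected intraperitoneally with 0.5 mL of diluted culture. Within 5 min they received 1.0 mL test solution subcutaneously at the dorsal neck, in dilutions spanning 250–0.05 mg/kg. P. aeruginosa groups received a second dose at 3 h. Groups were six mice. ED50 was calculated by Reed–Muench interpolation of cumulative survival.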

[3] = test system: Klebsiella pneumoniae; assay: Tested for its efficacy against systemic murine infection caused by Klebsiella pneumoniae A; type: functional; summary of the method: as §2
[4] = test system: Staphylococcus aureus; assay: In vitro minimum inhibitory concentration was measured against Staphylococcus aureus 753 (Methicillin resistant) strain.; type: functional
[5] = test system: Serratia marcescens; assay: Tested for its efficacy against systemic murine infection caused by Serratia marcescens SM.; type: functional; summary of the method: as §2
[6] = test system: Klebsiella pneumoniae; assay: In vitro minimum inhibitory concentration was measured against Klebsiella pneumoniae A strain.; type: functional; summary of the method: as §1
[7] = test system: Staphylococcus aureus; assay: In vitro minimum inhibitory concentration was measured against Staphylococcus aureus 67-0 (Methicillin resistant) strain.; type: functional
[8] = test system: Citrobacter freundii; assay: In vitro minimum inhibitory concentration was measured against Citrobacter freundii BS-16 (beta lactamase producer) strain.; type: functional
Summary of the method: as §1, with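 “MICs were determined by agar dilution with 2-fold dilutions giving final 128–0.0156 µg/mL, extended to 0.000977 µg/mL where needed. Streptococci” for “Streptococci”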

[9] = test system: Serratia marcescens; assay: In vitro minimum inhibitory concentration was measured against Serratia marcescens 1071(beta lactamase producer) strain.; type: functional; summary of the method: as §1
[10] = test system: Streptococcus pneumoniae; assay: In vitro minimum inhibitory concentration was measured against Streptococcus pneumoniae 6301 strain; type: functional; summary of the method: as §1
[11] = test system: Proteus mirabilis; assay: In vitro minimum inhibitory concentration was measured against Proteus mirabilis 90 strain.; type: functional; summary of the method: as §1
[12] = test system: Staphylococcus aureus; assay: Tested for its efficacy against systemic murine infection caused by Staphylococcus aureus smith.; type: functional; summary of the method: as §2
[13] = test system: Streptococcus pyogenes; assay: In vitro minimum inhibitory concentration was measured against Streptococcus pyogenes 4 strain.; type: functional; summary of the method: as §1
[14] = test system: Enterococcus faecalis; assay: In vitro minimum inhibitory concentration was measured against Enterococcus faecalis ATCC 29212 strain.; type: functional; summary of the method: as §1
[15] = test system: Pseudomonas aeruginosa; assay: Tested for its efficacy against systemic murine infection caused by Pseudomonas aeruginosa 8780.; type: functional; summary of the method: as §2
[16] = test system: Escherichia coli; assay: In vitro minimum inhibitory concentration was measured against Escherichia coli TEM-1 (Beta lactamase producer) strain.; type: functional; summary of the method: as §1
[17] = test system: Proteus vulgaris; assay: In vitro minimum inhibitory concentration was measured against Proteus vulgaris 1028BC (beta lactamase producer) strain.; type: functional; summary of the method: as §1
[18] = target: T1, Penicillin-binding protein 1A (Escherichia coli K-12) (UniProt P02918); assay: Affinity for penicillin binding protein 1a of Escherichia coli UB1005 (DC0) was evaluated.; set-up: unit not given here
T1 sequence (whole entry): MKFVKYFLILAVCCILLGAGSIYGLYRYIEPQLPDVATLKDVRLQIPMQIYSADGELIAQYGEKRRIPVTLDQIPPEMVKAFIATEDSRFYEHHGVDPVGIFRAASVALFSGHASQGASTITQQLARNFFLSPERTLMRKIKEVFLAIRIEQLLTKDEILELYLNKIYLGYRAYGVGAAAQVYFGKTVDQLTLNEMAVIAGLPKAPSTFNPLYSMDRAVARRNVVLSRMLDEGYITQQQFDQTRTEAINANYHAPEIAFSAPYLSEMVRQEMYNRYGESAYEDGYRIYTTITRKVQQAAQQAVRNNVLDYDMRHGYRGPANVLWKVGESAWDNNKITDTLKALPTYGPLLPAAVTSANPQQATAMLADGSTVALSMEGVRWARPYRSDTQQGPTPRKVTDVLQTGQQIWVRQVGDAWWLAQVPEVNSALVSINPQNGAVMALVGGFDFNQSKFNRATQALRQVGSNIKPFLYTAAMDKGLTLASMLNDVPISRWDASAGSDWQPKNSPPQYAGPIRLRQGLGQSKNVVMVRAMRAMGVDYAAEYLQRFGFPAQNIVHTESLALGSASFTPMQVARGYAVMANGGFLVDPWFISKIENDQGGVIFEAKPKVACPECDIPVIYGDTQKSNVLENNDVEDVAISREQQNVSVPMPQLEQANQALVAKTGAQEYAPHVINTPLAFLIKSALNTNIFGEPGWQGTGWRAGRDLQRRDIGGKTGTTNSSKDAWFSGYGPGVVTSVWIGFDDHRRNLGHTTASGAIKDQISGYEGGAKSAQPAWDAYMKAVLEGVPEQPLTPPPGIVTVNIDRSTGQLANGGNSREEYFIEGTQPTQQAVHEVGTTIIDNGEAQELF
Summary of the method: (§3)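 Solubilised membranes from sonicated E. coli UB1005 served as the binding-protein source. Binding was read as inhibition of [14C]penicillin G binding.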

[19] = target: T2, Penicillin-binding protein 1B (Escherichia coli K-12) (UniProt P02919); assay: Affinity for penicillin binding protein 1b of Escherichia coli UB1005 (DC0) was evaluated.; set-up: unit not given here; summary of the method: as §3
T2 sequence (whole entry): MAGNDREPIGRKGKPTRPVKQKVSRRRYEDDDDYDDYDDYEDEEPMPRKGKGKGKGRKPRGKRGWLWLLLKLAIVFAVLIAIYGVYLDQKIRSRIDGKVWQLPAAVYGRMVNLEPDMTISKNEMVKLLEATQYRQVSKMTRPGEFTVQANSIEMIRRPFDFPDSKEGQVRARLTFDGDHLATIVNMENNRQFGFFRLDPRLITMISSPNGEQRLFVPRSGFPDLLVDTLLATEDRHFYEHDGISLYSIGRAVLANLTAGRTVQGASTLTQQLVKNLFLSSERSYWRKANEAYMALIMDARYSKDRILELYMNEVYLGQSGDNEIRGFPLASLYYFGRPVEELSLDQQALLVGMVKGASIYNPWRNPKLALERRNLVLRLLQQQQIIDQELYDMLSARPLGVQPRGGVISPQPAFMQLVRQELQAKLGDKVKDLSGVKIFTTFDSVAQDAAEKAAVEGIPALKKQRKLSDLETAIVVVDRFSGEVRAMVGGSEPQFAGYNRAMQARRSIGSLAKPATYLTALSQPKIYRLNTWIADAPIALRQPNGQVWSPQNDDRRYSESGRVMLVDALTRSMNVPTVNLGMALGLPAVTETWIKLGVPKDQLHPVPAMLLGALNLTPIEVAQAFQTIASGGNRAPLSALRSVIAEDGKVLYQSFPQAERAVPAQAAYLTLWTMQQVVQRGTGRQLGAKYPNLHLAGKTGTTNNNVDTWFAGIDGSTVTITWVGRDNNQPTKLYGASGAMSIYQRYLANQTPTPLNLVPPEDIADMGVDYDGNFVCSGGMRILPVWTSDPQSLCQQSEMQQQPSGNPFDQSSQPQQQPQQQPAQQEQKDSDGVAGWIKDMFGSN

[20] = test system: Enterobacter cloacae; assay: In vitro minimum inhibitory concentration was measured against Enterobacter cloacae p99 (beta lactamase producer) strain.; type: functional
[21] = test system: Escherichia coli; assay: In vitro minimum inhibitory concentration was measured against Escherichia coli 257 strain.; type: functional; summary of the method: as §1
[22] = target: T3, Peptidoglycan D,D-transpeptidase MrdA (Escherichia coli K-12) (UniProt P0AD65); assay: Affinity for penicillin binding protein 2 of Escherichia coli UB1005 (DC0) was evaluated.; set-up: unit not given here; summary of the method: as §3
T3 sequence (whole entry): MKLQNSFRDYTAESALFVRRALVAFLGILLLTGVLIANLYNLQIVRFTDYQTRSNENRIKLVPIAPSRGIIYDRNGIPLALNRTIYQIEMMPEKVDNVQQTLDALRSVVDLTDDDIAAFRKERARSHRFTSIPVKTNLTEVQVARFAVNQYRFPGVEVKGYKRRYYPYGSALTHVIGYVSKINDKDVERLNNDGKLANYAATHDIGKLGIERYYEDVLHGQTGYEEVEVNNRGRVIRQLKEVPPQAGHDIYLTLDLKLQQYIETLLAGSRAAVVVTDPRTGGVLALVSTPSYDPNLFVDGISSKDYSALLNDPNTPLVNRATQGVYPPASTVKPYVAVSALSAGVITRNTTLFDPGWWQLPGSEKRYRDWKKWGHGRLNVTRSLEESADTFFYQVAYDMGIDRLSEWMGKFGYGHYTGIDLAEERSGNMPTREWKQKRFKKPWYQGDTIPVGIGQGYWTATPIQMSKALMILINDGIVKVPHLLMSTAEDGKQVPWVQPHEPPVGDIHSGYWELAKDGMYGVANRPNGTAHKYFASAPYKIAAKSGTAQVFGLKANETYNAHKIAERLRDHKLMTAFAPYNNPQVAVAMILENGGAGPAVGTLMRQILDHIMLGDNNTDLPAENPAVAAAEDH

[23] = test system: Escherichia coli; assay: Minimum inhibitory concentration for DC2, a permeability mutant
Summary of the method: as §1, with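 “MICs were determined by agar dilution with 2-fold dilutions giving final 128–0.0156 µg/mL, extended to 0.000977 µg/mL where needed. Streptococci” for “Streptococci”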

[24] = test system: Penicillin-binding protein 3 (Escherichia coli); assay: Affinity for penicillin binding protein 3 of Escherichia coli UB1005 (DC0) was evaluated.; (</=)
[25] = test system: Escherichia coli; assay: Minimum inhibitory concentration against E. coli UB1005 (DC0)

`O=C(O)c1cn(C2CC2)c2cc(N3CCNCC3)c(F)cc2c1=O` [CIPROFLOXACIN] showed an MIC [1] of 2 µg/mL (≈ 6.04 µM), an ED50 [2] of over 100 mg/kg and an ED50 [3] of 1 mg/kg. For the same compound, the MIC [4] was 0.25 µg/mL (≈ 0.754 µM), the ED50 [5] was under 0.5 mg/kg and the MIC [6] was 0.25 µg/mL (≈ 0.754 µM). For the same compound, the MIC [7] was 0.5 µg/mL (≈ 1.51 µM), the MIC [8] was 0.031 µg/mL (≈ 0.0936 µM) and the MIC [9] was 0.063 µg/mL (≈ 0.19 µM). The MIC [10] was 1 µg/mL (≈ 3.02 µM), the MIC [11] was 0.063 µg/mL (≈ 0.19 µM) and the ED50 [12] was 3 mg/kg. For the same compound, the MIC [13] was 0.5 µg/mL (≈ 1.51 µM), the MIC [14] was 1 µg/mL (≈ 3.02 µM) and the ED50 [15] was 4 mg/kg.
For `O=C(O)C1=C(CN2CCN(c3cc4c(cc3F)c(=O)c(C(=O)O)cn4C3CC3)CC2)CS[C@@H]2[C@H](NC(=O)[C@H](O)c3ccccc3)C(=O)N12`, the MIC [16] was 0.125 µg/mL (≈ 0.184 µM), the MIC [1] was 0.031 µg/mL (≈ 0.0457 µM) and the MIC [17] was 0.063 µg/mL (≈ 0.093 µM). It also gave an MIC [8] of 0.125 µg/mL (≈ 0.184 µM), a Binding affinity [18] of 100 and a Binding affinity [19] of over 100. It also gave an MIC [20] of 0.031 µg/mL (≈ 0.0457 µM), an MIC [21] of 0.125 µg/mL (≈ 0.184 µM) and an MIC [10] of 0.063 µg/mL (≈ 0.093 µM). It also gave a Binding affinity [22] of over 100, an MIC [23] of 2 µg/mL (≈ 2.95 µM) and an MIC [13] of 0.031 µg/mL (≈ 0.0457 µM). It also gave a Binding affinity [24] of under 0.1 and an MIC [25] of 4 µg/mL (≈ 5.9 µM).
